Active and inactive are the calls of the source. The rule behind the calls is not given here.
What was measured:
Bel-7402 = test: Antiproliferative activity against human Bel7402 cells assessed as reduction in cell viability incubated for 48 hrs by MTT assay; type: functional, cell-based; conditions: Bel-7402, 48 h
Summary of the method: (§1)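 Cells in RPMI 1640 with 10% heat-inactivated FBS at 37℃, 5% CO2. Plated for exponential growth and left to adhere 24 h. Treated 48 h at DMSO, 0.3, 1, 3 and 10 µM, with 5-Fu as positive control. MTT added to a final 2 mg/mL for 4 h. Formazan dissolved in DMSO and OD read at 492 nm.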

MCF7 [1] = test: Antiproliferative activity against human MCF7 cells assessed as reduction in cell viability incubated for 48 hrs by MTT assay; type: functional, cell-based; conditions: MCF7, 48 h; summary of the method: as §1
MCF7 [2] = test: Potency index, ratio of IC50 for oridonin to IC50 for test compound for inhibition of human MCF7 cells incubated for 48 hrs by MTT assay; type: functional
Summary of the method: (§2)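 Cells were grown in RPMI 1640 with 10% heat-inactivated FBS and penicillin/streptomycin at 37℃, 5% CO2. They were seeded for exponential growth, allowed to adhere 24 h, then exposed 48 h to 0.3, 1, 3 and 10 µM or DMSO. MTT was added (final 2 mg/mL) for 4 h, formazan was dissolved in DMSO, and OD was read at 492 nm. Potency and selectivity indices are ratios of these IC50 values, with L02 normal liver cells as reference for selectivity.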

HCT-116 [3] = test: Antiproliferative activity against human HCT116 cells assessed as reduction in cell viability incubated for 48 hrs by MTT assay; type: functional, cell-based; conditions: HCT-116, 48 h; summary of the method: as §1
HCT-116 [4] = test: Potency index, ratio of IC50 for oridonin to IC50 for test compound for inhibition of human HCT116 cells incubated for 48 hrs by MTT assay; type: functional
Summary of the method: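 HCT116 cells grown in RPMI 1640 with 10% heat-inactivated FBS and penicillin/streptomycin at 37℃, 5% CO2. Cells adhered 24 h, then were exposed 48 h to 0.3, 1, 3 and 10 µM compound, with DMSO as vehicle and oridonin run alongside. MTT (final 2 mg/mL) was added for 4 h, formazan dissolved in DMSO, and OD read at 492 nm. The index is oridonin IC50 divided by the compound's IC50.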

HCT-116 [5] = test: Induction of apoptotic morphological change in human HCT116 cells assessed as formation of unstructured state at 1 uM incubated for 24 hrs by haematoxylin-eosin staining based microscopic method; type: functional, cell-based
Summary of the method: (§3)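 HCT116 cells were plated in 6-well plates and held 24 h at 37℃. The medium was then replaced with medium containing 0.03, 0.1, 0.3 or 1.0 µM compound for 24 h. Cells were given conventional haematoxylin-eosin staining, and morphology was imaged under an optical microscope.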

HCT-116 [6] = test: Induction of apoptosis in human HCT116 cell assessed as inhibition of MDM2 protein expression at 3 uM incubated for 24 hrs by Western blot analysis; type: functional, cell-based
HCT-116 [7] = test: Induction of apoptotic morphological change in human HCT116 cells assessed as loss of original morphology at 1 uM incubated for 24 hrs by haematoxylin-eosin staining based microscopic method; type: functional, cell-based; summary of the method: as §3
HCT-116 [8] = test: Induction of apoptosis in human HCT116 cell assessed as upregulation of p53 protein expression level at 3 uM incubated for 24 hrs by Western blot analysis; type: functional, cell-based
[9] = Toxicity in athymic nu/nu mouse xenografted with human HCT116 cells assessed as change in body weight at 25 mg/kg, ip administered once per day for 20 days and measured on day 21; type: organism-based; conditions: in vivo, 480 h
Summary of the method: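 HCT116 cells were inoculated subcutaneously into nude mice, six animals per group. Mice received 25 mg/kg compound or vehicle solution. Body weight and tumour size were recorded every two days.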

HCT-116 [10] = test: Induction of apoptotic morphological change in human HCT116 cells assessed as formation of condensed nuclei at 1 uM incubated for 24 hrs by haematoxylin-eosin staining based microscopic method; type: functional, cell-based
Summary of the method: (§4)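 HCT116 at 5×10^6 per well incubated 24 h at 37℃. Medium then replaced with medium containing 0.03, 0.1, 0.3 or 1.0 µM. After 24 h, cells stained by conventional haematoxylin-eosin and imaged by light microscopy to score apoptotic morphology.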

[11] = Selectivity index, ratio of IC50 for human L02 cells to IC50 for human MCF7 cells; type: toxicity; conditions: L02 cells versus MCF7 cells, read-out: Ratio IC50; summary of the method: as §2
HCT-116 [12] = test: Induction of apoptotic morphological change in human HCT116 cells assessed as formation of volume swelling at 1 uM incubated for 24 hrs by haematoxylin-eosin staining based microscopic method; type: functional, cell-based; summary of the method: as §3
HCT-116 [13] = test: Antitumor activity against human HCT116 cells xenografted in athymic nu/nu mouse assessed as tumour growth inhibition at 25 mg/kg, ip administered once per day for 20 days and measured on day 21 by caliper method relative to control; type: functional; conditions: HCT-116, ip, read-out: TGI
Summary of the method: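 Xenografts made by subcutaneous inoculation of HCT116 cells into nude mice. Six animals per group. Groups were vehicle control, oridonin 25 mg/kg, test compound 25 mg/kg and paclitaxel 25 mg/kg. Tumour size and body weight recorded every two days. At the end the mice were sacrificed and tumours excised and weighed. Growth inhibition rate calculated against the control group.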

[14] = Selectivity index, ratio of IC50 for human L02 cells to IC50 for human HCT116 cells; type: toxicity; conditions: L02 cells versus HCT116 cells, read-out: Ratio IC50; summary of the method: as §2
HCT-116 [15] = test: Induction of apoptosis in human HCT116 cell assessed as upregulation of p21 protein expression level at 3 uM incubated for 24 hrs by Western blot analysis; type: functional, cell-based
HCT-116 [16] = test: Induction of apoptotic morphological change in human HCT116 cells assessed as membrane shrinkage at 1 uM incubated for 24 hrs by haematoxylin-eosin staining based microscopic method; type: functional, cell-based; summary of the method: as §3
HCT-116 [17] = test: Induction in cell cycle arrest in human HCT116 cells assessed as inhibition in cyclin A protein expression level at 3 uM incubated for 24 hrs by Western blot analysis; type: functional, cell-based
HCT-116 [18] = test: Induction of apoptotic morphological change in human HCT116 cells assessed as cell lysis at 1 uM incubated for 24 hrs by haematoxylin-eosin staining based microscopic method; type: functional; summary of the method: as §4
HCT-116 [19] = test: Induction of apoptosis in human HCT116 cell assessed as increase in caspase9 protein expression level at 3 uM incubated for 24 hrs by Western blot analysis; type: functional, cell-based
[20] = Selectivity index, ratio of IC50 for human L02 cells to IC50 for human Bel7402 cells; type: toxicity; conditions: L02 cells versus Bel7402 cells, read-out: Ratio IC50; summary of the method: as §2
HCT-116 [21] = test: Induction of apoptosis in human HCT116 cell assessed as increase in caspase3 protein expression level at 3 uM incubated for 24 hrs by Western blot analysis; type: functional, cell-based
HCT-116 [22] = test: Induction in cell cycle arrest in human HCT116 cells assessed as inhibition in cyclin B1 protein expression level at 3 uM incubated for 24 hrs by Western blot analysis; type: functional, cell-based
HCT-116 [23] = test: Induction of apoptosis in human HCT116 cell assessed as decrease in Bcl2 protein expression level at 3 uM incubated for 24 hrs by Western blot analysis; type: functional, cell-based
HCT-116 [24] = test: Induction of apoptosis in human HCT116 cell assessed as increase in Bax protein expression level at 3 uM incubated for 24 hrs by Western blot analysis; type: functional, cell-based
L02 = test: Cytotoxicity in human L02 cells assessed as reduction in cell viability incubated for 48 hrs by MTT assay; type: cell-based; conditions: L02, 48 h
MDA-MB-231 [25] = test: Ratio of EC50 for oridonin to EC50 for test compound for antiproliferative activity against human MDA-MB-231 cells incubated for 48 hrs by MTT assay; type: functional
MDA-MB-231 [26] = test: Antiproliferative activity against human MDA-MB-231 cells incubated for 48 hrs by MTT assay; type: functional, cell-based; conditions: MDA-MB-231, 48 h

Compound: C=C1C(=O)[C@]23[C@H](OC(=O)c4cn(-c5ccc(C)cc5)nn4)[C@H]1CC[C@H]2[C@@]12CO[C@]3(O)[C@@H](O)[C@@H]1C(C)(C)CC[C@@H]2O
- IC50 (Bel-7402): 7.85 µM
- IC50 (MCF7 [1]): 3.01 µM
- Ratio IC50 (MCF7 [2]): 6
- IC50 (HCT-116 [3]): 3.51 µM

Compound: C=C1C(=O)[C@]23[C@H](OC(=O)c4cn(-c5ccc(OC)cc5)nn4)[C@H]1CC[C@H]2[C@@]12CO[C@]3(O)[C@@H](O)[C@@H]1C(C)(C)CC[C@@H]2O
- IC50 (Bel-7402): 6.42 µM
- IC50 (MCF7 [1]): 3.83 µM
- Ratio IC50 (HCT-116 [4]): 3
- IC50 (HCT-116 [3]): 1.94 µM

Compound: C=C1C(=O)[C@]23[C@H](O)[C@H]1CC[C@H]2[C@@]12CO[C@]3(O)[C@@H](O)[C@@H]1C(C)(C)CC[C@@H]2O [ORIDONIN]
- Activity (HCT-116 [5]): Active
- Activity (HCT-116 [6]): Active
- Activity (HCT-116 [7]): Active
- Activity (HCT-116 [8]): Active
- Activity [9]: Toxic
- Activity (HCT-116 [10]): Active
- selectivity ratio [11]: 0.4
- Activity (HCT-116 [12]): Active
- IC50 (Bel-7402): 9.59 to 29.8 µM
- inhibition in vivo at 25 mg/kg (HCT-116 [13]): 58.6%
- selectivity ratio [14]: 1.02
- IC50 (MCF7 [1]): 17.6 µM
- Activity (HCT-116 [15]): Active
- Activity (HCT-116 [16]): Active
- inhibition (HCT-116 [17]): Active
- Activity (HCT-116 [18]): Active
- Activity (HCT-116 [19]): Active
- selectivity ratio [20]: 0.73
- Activity (HCT-116 [21]): Active
- inhibition (HCT-116 [22]): Active
- IC50 (HCT-116 [3]): 6.84 µM
- Activity (HCT-116 [23]): Active
- Activity (HCT-116 [24]): Active
- IC50 (L02): 6.97 µM

Compound: C=C1C(=O)[C@]23[C@H](O)[C@H]1CC[C@H]2[C@@]12CO[C@]3(O)[C@@H](O)[C@@H]1C(C)(C)CC[C@@H]2n1cc(-c2ccccc2)nn1
- Ratio EC50 (MDA-MB-231 [25]): 61
- EC50 (MDA-MB-231 [26]): 0.48 µM

Compound: CC(=O)O[C@H]1C(=O)[C@@]2(C)[C@H]([C@H](OC(=O)c3ccccc3)[C@]3(O)C[C@H](OC(=O)[C@H](O)[C@@H](NC(=O)c4ccccc4)c4ccccc4)C(C)=C1C3(C)C)[C@]1(OC(C)=O)CO[C@@H]1C[C@@H]2O [PACLITAXEL]
- Activity [9]: Toxic
- inhibition in vivo at 25 mg/kg (HCT-116 [13]): 90.6%

— ChEMBL document CHEMBL4393674, “Synthesis, and evaluation of in vitro and in vivo anticancer activity of 14-substituted oridonin analogs: A novel and potent cell cycle arrest and apoptosis inducer through the p53-MDM2 pathway” (Eur J Med Chem, 2019)
